Source: ChEMBL document CHEMBL4118097, “Selective Inhibitors of Dual Leucine Zipper Kinase (DLK, MAP3K12) with Activity in a Model of Alzheimer's Disease” (J Med Chem, 2017)
pIC50: −log10 of the molar value.

Legend:
[1] = biological target: Serine/threonine-protein kinase PLK3 (Homo sapiens) (UniProt Q9H4B4); test: Inhibition of GST-tagged human PLK3 catalytic domain expressed in baculovirus expression system at 1 uM by FRET assay relative to control
[2] = biological target: Receptor-type tyrosine-protein kinase FLT3 (Homo sapiens, UniProt P36888); test: Inhibition of recombinant His-tagged human FLT3 cytoplasmic domain expressed in baculovirus expression system by FRET assay
[3] = biological target: Dual specificity mitogen-activated protein kinase kinase 6 (Homo sapiens) (UniProt P52564); test: Inhibition of recombinant human full length His-tagged MKK6 expressed in baculovirus at 1 uM by FRET assay relative to control
[4] = biological target: Ephrin type-A receptor 3 (Homo sapiens) (UniProt P29320); test: Inhibition of recombinant His-tagged human EphA3 cytoplasmic domain expressed in baculovirus expression system at 1 uM by FRET assay relative to control
Procedure, shortened: (§1)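 Single-point screen at 1 μM compound in a 220-kinase panel run by Life Technologies (SelectScreen). Z′-LYTE format: phosphorylation of a labeled peptide substrate read by FRET. Values are reported as percent inhibition.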

[5] = biological target: Tyrosine-protein kinase ABL1 (Homo sapiens) (UniProt P00519); test: Inhibition of recombinant GST/His-tagged human Abl (118 to 535 residues) at 1 uM by FRET assay relative to control; procedure, shortened: as §1
[6] = biological target: Phosphorylase b kinase gamma catalytic chain, skeletal muscle/heart isoform (Homo sapiens) (UniProt Q16816); test: Inhibition of recombinant full length GST-tagged human PHKgamma1 expressed in baculovirus expression system at 1 uM by FRET assay relative to control
Procedure, shortened: (§2)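 Single-concentration screen at 1 μM in Life Technologies SelectScreen, across a 220-kinase panel. Z′-LYTE format measures phosphorylation of a labeled peptide by FRET. Results are reported as percent inhibition.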

[7] = biological target: MAP kinase-interacting serine/threonine-protein kinase 2 (Homo sapiens) (UniProt Q9HBH9); test: Inhibition of recombinant human N-terminal full length GST-tagged MKNK2 expressed in baculovirus at 1 uM by FRET assay relative to control
Homo sapiens [8] = organism: Homo sapiens; test: Binding affinity to BZD receptor (unknown origin) at 10 uM relative to control
Procedure, shortened: (§3)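 Broad radioligand-binding and enzyme screening panel covering 42 targets (biogenic amine and neuropeptide receptors, ion channels, neurotransmitter transporters, acetylcholinesterase). Single test concentration of 10 μM. Results expressed as binding relative to control, with a hit defined as >50% of control.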

[9] = biological target: Activated CDC42 kinase 1 (Homo sapiens) (UniProt Q07912); test: Inhibition of recombinant GST-tagged human TNK2 catalytic/cytoplasmic domain (110 to 476 residues) expressed in baculovirus expression system at 1 uM by FRET assay relative to control; procedure, shortened: as §1
[10] = biological target: PAS domain-containing serine/threonine-protein kinase (Homo sapiens) (UniProt Q96RG2); test: Inhibition of recombinant GST-tagged human PASK catalytic domain expressed in baculovirus expression system at 1 uM by FRET assay relative to control; procedure, shortened: as §1
[11] = biological target: Tyrosine-protein kinase receptor UFO (Homo sapiens) (UniProt P30530); test: Inhibition of recombinant His-tagged human AXL (473 to end residues) cytoplasmic domain expressed in insect cells at 1 uM by FRET assay relative to control; procedure, shortened: as §1
[12] = biological target: Activin receptor type-2B (Homo sapiens) (UniProt Q13705); test: Inhibition of recombinant GST-tagged human ACVR2B catalytic domain (185 to 488 residues) expressed in baculovirus expression system at 1 uM by FRET assay relative to control
[13] = biological target: Serine/threonine-protein kinase Sgk2 (Homo sapiens) (UniProt Q9HBY8); test: Inhibition of recombinant full length GST-tagged human SGK2 catalytic domain (54 to 427 residues) expressed in baculovirus expression system at 1 uM by FRET assay relative to control; procedure, shortened: as §2
[14] = biological target: Mitogen-activated protein kinase kinase kinase 9 (Homo sapiens, UniProt P80192); test: Inhibition of recombinant human GST-tagged MLK1 expressed in baculovirus at 1 uM by FRET assay relative to control
[15] = biological target: Serine/threonine-protein kinase 16 (Homo sapiens, UniProt O75716); test: Inhibition of recombinant full length His-tagged human STK16 expressed in baculovirus expression system at 1 uM by FRET assay relative to control
[16] = biological target: Peroxisome proliferator-activated receptor alpha (Homo sapiens) (UniProt Q07869); test: Binding affinity to recombinant human PPARalpha at 10 uM relative to control; procedure, shortened: as §3
[17] = biological target: Tyrosine-protein kinase Yes (Homo sapiens) (UniProt P07947); test: Inhibition of recombinant full length GST-tagged human Yes expressed in baculovirus expression system at 1 uM by FRET assay relative to control
[18] = biological target: Phosphorylase b kinase gamma catalytic chain, liver/testis isoform (Homo sapiens) (UniProt P15735); test: Inhibition of recombinant full length GST-tagged human PHKgamma2 expressed in baculovirus expression system at 1 uM by FRET assay relative to control; procedure, shortened: as §2
[19] = biological target: Dual specificity protein kinase CLK4 (Homo sapiens) (UniProt Q9HAZ1); test: Inhibition of full length recombinant GST-tagged human CLK4 expressed in baculovirus expression system at 1 uM by FRET assay relative to control
[20] = biological target: Cytoplasmic tyrosine-protein kinase BMX (Homo sapiens) (UniProt P51813); test: Inhibition of recombinant full length His-tagged human Bmx cytoplasmic domain expressed in Baculovirus expression system at 1 uM by FRET assay relative to control
[21] = biological target: Tyrosine-protein kinase SYK (Homo sapiens) (UniProt P43405); test: Inhibition of recombinant full length N-terminal GST-tagged human Syk cytoplasmic domain expressed in baculovirus expression system at 1 uM by FRET assay relative to control
[22] = biological target: Mitogen-activated protein kinase 10 (Homo sapiens, UniProt P53779); test: Inhibition of recombinant full length GST-tagged human JNK3 expressed in baculovirus expression system by FRET assay
[23] = biological target: Myosin light chain kinase (Homo sapiens) (UniProt Q32MK0); test: Inhibition of recombinant human full length N-terminal GST-tagged caMLCK expressed in baculovirus expression system at 1 uM by FRET assay relative to control
[24] = biological target: Tyrosine-protein kinase Fgr (Homo sapiens) (UniProt P09769); test: Inhibition of recombinant full length His-tagged human FGR expressed in baculovirus expression system at 1 uM by FRET assay relative to control
[25] = biological target: Protein kinase C theta type (Homo sapiens) (UniProt Q04759); test: Inhibition of PKCtheta (unknown origin) at 1 uM by FRET assay relative to control
[26] = biological target: Serine/threonine-protein kinase NLK (Homo sapiens) (UniProt Q9UBE8); test: Inhibition of recombinant full length GST-tagged human NLK expressed in baculovirus expression system at 1 uM by FRET assay relative to control; procedure, shortened: as §2
Homo sapiens [27] = organism: Homo sapiens; test: Binding affinity to KATP (unknown origin) receptor at 10 uM relative to control; procedure, shortened: as §3
[28] = biological target: Ephrin type-B receptor 1 (Homo sapiens) (UniProt P54762); test: Inhibition of recombinant GST-tagged human EphB1 cytoplasmic domain expressed in baculovirus expression system at 1 uM by FRET assay relative to control; procedure, shortened: as §1

Activated CDC42 kinase 1 (Homo sapiens), sequence (Q07912 whole entry, looked up, the tested form may be a part): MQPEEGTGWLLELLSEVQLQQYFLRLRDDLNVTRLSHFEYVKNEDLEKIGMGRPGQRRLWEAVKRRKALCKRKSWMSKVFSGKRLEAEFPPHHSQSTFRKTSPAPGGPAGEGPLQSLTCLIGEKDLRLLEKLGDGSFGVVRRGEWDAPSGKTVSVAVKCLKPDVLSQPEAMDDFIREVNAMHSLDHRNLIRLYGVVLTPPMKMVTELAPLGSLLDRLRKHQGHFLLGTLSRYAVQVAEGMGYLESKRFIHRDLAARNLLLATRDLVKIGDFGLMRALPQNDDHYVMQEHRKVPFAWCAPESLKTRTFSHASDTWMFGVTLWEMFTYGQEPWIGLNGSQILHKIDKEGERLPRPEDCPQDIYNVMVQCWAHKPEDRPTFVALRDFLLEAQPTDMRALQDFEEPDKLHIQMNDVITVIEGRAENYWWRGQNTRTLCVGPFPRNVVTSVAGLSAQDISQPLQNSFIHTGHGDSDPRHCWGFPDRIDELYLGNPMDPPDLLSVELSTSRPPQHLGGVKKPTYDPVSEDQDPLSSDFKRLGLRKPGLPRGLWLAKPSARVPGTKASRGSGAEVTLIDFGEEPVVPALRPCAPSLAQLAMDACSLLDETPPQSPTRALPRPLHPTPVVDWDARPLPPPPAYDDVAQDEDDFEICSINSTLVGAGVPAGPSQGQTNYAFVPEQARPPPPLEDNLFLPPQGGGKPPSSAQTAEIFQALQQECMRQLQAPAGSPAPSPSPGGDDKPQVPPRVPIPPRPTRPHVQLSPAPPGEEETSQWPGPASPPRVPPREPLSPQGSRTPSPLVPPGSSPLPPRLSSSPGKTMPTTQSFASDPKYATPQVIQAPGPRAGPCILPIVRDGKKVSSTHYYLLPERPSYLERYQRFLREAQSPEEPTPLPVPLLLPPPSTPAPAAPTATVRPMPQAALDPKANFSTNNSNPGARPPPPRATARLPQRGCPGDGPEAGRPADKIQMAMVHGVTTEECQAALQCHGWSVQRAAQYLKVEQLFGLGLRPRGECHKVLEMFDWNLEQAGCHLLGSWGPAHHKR
Tyrosine-protein kinase Yes (Homo sapiens), sequence (P07947 2-543 limits assumed): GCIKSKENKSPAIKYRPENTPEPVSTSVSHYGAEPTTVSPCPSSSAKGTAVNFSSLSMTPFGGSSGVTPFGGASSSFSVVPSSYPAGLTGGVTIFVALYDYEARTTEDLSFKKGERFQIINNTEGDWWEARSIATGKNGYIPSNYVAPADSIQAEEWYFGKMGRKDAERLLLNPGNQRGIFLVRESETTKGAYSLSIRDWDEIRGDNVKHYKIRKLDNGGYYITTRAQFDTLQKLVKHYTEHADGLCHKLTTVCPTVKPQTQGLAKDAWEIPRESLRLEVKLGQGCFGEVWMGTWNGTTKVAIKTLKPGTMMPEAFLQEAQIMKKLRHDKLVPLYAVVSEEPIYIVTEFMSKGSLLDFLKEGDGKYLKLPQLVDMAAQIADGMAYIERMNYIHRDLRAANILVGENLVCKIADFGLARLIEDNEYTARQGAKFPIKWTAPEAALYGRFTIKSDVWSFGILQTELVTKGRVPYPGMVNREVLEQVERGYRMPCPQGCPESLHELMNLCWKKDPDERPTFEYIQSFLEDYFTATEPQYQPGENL
Serine/threonine-protein kinase Sgk2 (Homo sapiens), sequence (Q9HBY8 whole entry, the tested form may be a part): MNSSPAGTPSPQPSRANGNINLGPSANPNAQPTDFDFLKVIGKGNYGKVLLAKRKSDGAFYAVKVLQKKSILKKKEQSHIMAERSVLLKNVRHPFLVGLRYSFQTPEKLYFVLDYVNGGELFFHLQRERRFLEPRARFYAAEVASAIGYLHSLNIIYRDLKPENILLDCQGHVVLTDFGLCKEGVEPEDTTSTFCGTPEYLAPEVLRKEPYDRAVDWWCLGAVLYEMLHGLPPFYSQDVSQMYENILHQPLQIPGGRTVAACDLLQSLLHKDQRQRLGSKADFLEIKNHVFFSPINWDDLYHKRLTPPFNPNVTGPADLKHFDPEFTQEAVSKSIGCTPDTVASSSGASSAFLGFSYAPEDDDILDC
Tyrosine-protein kinase Fgr (Homo sapiens), sequence (P09769 2-529 limits assumed): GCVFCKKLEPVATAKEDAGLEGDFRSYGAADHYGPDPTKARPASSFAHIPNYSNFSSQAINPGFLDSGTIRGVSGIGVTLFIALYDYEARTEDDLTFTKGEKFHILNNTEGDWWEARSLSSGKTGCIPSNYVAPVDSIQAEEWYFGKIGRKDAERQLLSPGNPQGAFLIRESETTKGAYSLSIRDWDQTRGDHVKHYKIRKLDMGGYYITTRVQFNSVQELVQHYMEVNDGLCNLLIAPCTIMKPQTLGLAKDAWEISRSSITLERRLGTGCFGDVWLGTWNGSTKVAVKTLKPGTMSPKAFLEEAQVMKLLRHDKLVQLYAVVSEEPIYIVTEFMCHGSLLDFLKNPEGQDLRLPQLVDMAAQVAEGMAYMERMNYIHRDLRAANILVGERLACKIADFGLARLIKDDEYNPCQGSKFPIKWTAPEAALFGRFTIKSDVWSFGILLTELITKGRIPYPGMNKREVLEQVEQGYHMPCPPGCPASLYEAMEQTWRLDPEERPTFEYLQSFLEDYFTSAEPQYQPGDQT
Cytoplasmic tyrosine-protein kinase BMX (Homo sapiens), sequence (P51813 whole entry, the tested form may be a part): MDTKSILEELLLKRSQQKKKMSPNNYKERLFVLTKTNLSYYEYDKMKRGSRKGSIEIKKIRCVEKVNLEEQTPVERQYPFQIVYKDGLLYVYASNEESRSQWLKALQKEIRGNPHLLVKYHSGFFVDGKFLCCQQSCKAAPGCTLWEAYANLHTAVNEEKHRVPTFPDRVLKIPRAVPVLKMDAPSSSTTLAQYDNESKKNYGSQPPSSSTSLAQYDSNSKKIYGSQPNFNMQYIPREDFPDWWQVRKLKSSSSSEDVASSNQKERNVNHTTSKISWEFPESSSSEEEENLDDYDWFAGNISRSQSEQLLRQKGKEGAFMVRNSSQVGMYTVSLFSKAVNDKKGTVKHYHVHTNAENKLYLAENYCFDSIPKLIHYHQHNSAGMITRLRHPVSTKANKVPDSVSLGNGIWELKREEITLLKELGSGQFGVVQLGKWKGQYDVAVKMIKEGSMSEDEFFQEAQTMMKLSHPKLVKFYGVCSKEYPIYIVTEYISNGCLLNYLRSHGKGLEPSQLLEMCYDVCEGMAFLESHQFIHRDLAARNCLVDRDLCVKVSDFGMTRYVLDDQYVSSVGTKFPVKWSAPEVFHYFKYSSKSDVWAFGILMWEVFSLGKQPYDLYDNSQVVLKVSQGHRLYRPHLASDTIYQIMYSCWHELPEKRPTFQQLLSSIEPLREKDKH
Tyrosine-protein kinase receptor UFO (Homo sapiens), sequence (P30530 whole entry, the tested form may be a part): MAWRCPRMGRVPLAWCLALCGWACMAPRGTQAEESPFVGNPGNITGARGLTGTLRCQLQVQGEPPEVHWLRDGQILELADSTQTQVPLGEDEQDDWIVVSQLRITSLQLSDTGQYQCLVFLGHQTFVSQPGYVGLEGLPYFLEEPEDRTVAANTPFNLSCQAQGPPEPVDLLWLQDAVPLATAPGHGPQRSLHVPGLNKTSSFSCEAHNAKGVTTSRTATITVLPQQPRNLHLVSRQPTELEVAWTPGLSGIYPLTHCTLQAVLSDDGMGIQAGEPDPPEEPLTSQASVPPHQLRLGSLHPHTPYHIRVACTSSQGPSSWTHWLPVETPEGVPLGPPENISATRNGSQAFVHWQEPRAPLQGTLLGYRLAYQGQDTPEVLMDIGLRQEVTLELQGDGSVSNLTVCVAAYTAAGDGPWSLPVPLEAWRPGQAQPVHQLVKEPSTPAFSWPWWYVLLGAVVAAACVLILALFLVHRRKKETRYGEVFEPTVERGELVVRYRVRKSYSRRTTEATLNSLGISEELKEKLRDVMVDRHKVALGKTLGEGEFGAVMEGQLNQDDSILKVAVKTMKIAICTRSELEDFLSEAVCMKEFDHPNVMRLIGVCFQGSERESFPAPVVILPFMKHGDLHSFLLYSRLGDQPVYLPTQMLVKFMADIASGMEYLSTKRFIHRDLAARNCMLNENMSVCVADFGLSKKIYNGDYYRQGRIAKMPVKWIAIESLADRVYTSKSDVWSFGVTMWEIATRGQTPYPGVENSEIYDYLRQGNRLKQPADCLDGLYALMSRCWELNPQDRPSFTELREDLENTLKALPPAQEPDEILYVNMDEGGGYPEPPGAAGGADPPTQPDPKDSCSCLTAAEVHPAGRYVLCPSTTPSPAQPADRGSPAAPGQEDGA
Serine/threonine-protein kinase 16, sequence (O75716 whole entry): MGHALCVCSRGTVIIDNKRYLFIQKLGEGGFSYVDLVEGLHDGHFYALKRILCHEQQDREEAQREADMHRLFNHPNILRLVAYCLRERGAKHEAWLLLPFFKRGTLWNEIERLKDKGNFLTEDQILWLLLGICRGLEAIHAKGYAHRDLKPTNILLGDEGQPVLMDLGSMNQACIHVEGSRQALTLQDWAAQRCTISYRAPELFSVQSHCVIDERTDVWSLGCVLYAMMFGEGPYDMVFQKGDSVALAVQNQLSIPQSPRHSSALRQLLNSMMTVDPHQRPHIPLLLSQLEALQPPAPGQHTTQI
MAP kinase-interacting serine/threonine-protein kinase 2 (Homo sapiens), sequence (Q9HBH9 whole entry, looked up): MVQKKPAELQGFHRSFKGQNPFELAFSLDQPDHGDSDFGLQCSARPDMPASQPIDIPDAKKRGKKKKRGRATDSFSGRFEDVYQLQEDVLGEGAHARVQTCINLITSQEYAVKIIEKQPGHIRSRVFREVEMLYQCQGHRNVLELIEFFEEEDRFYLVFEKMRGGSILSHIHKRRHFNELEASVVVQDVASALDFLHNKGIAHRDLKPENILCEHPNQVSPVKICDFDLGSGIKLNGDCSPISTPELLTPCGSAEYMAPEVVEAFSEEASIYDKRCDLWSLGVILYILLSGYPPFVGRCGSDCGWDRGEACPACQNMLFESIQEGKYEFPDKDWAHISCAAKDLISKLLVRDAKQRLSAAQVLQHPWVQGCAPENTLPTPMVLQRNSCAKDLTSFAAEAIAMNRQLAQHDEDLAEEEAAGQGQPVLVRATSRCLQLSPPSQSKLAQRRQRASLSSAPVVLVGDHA

Row | Compound | inhibition [1] [%] | pIC50 [2] | inhibition [3] [%] | inhibition [4] [%] | inhibition [5] [%] | inhibition [6] [%] | inhibition [7] [%] | Activity (Homo sapiens [8]) [%] | inhibition [9] [%] | inhibition [10] [%] | inhibition [11] [%] | inhibition [12] [%] | inhibition [13] [%] | inhibition [14] [%] | inhibition [15] [%] | Activity [16] [%] | inhibition [17] [%] | inhibition [18] [%] | inhibition [19] [%] | inhibition [20] [%] | also measured
1 | Nc1ncc(-c2cc([C@H]3[C@@H]4CN(C5COC5)C[C@@H]43)n(CC3CC3)n2)cc1C(F)(F)F | 0.6 | 6.62 | -0.9 | 22.9 | 14.9 | 3 | 0.9 | > 50 | 0.3 | 4.5 | 57.4 | -2.1 | 0.3 | 28.5 | 33.2 | > 50 | 29.8 | 3.8 | 16.4 | 14.1 | inhibition [21]: 30.6%; pIC50 [22]: < 5.00; inhibition [23]: 1.3%; inhibition [24]: 32.2%; inhibition [25]: 0.3%; inhibition [26]: -4.7%; Activity (Homo sapiens [27]): > 50%; inhibition [28]: 5.9%
2 | CC(C)n1nc(-c2cnc(N)c(OC(F)(F)F)c2)cc1[C@H]1[C@@H]2CN(C3COC3)C[C@@H]21 | -3.8 | 6.15 | 10.6 | 10.2 | 10.9 | 4 | 12.3 | > 50 | 1.3 | -0.6 | 40.7 | -0.8 | 2.7 | -7.2 | 50.3 | > 50 | 15.8 | 1.7 | 14.5 | 7.8 | inhibition [21]: 26.8%; pIC50 [22]: < 5.00; inhibition [23]: 0.8%; inhibition [24]: 31.9%; inhibition [25]: 9.3%; inhibition [26]: -4.5%; Activity (Homo sapiens [27]): > 50%; inhibition [28]: 10.1%
